In ChEMBL document CHEMBL4825702, “5-Aminonaphthalene derivatives as selective nonnucleoside nuclear receptor binding SET domain-protein 2 (NSD2) inhibitors for the treatment of multiple myeloma” (Eur J Med Chem, 2021):
Active and inactive are the calls of the source. The calls are words filed in the database; no cut-off is given here.

Assays:
MV4-11 [1] = experiment: cells; settings: Homo sapiens, MV4-11, 72 h, read-out: Activity
[2] = biological target: Histone-arginine methyltransferase CARM1 (Homo sapiens, UniProt Q86X55); experiment: Inhibition of PRMT4 (unknown origin) using SAM as substrate preincubated for 10 mins followed by substrate addition measured after 4 hrs by AlphaLISA method
KMS-11 [3] = experiment: Antiproliferative activity against human KMS-11 cells assessed as reduction in cell viability incubated for 6 days by CCK8 assay; settings: KMS-11, 6 days
[4] = AUC in CD-1 mouse at 2 mg/kg, ip measured up to 24 hrs by LC-MS/MS; type: ADME, organism-based; parameters: route intraperitoneal, dose 2 mg/kg, time <=24; settings: in vivo
Summary of the method: (§1)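 CD-1 mice given a single 2 mg/kg dose i.p. or i.v. (n = 3 per group). Blood sampled at 0, 0.083, 0.25, 0.5, 1, 2, 4, 6, 8 and 24 h and centrifuged for plasma, with internal standard added. Plasma deproteinized with methanol/acetonitrile (1:1), supernatant diluted with acetonitrile/water, and compound measured by LC/MS/MS.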

Jurkat = experiment: Antiproliferative activity against human Jurkat cells assessed as reduction in cell viability incubated for 6 days by CCK8 assay
[5] = biological target: T1, Histone-lysine N-methyltransferase NSD2 (Homo sapiens, UniProt O96028); experiment: Inhibition of recombinant human N-terminal GST-tagged NSD2 CD (941 to 1240 residues) expressed in Escherichia coli using SAM as substrate in presence of nucleosomes by AlphaLISA method
T1 sequence (O96028 whole entry): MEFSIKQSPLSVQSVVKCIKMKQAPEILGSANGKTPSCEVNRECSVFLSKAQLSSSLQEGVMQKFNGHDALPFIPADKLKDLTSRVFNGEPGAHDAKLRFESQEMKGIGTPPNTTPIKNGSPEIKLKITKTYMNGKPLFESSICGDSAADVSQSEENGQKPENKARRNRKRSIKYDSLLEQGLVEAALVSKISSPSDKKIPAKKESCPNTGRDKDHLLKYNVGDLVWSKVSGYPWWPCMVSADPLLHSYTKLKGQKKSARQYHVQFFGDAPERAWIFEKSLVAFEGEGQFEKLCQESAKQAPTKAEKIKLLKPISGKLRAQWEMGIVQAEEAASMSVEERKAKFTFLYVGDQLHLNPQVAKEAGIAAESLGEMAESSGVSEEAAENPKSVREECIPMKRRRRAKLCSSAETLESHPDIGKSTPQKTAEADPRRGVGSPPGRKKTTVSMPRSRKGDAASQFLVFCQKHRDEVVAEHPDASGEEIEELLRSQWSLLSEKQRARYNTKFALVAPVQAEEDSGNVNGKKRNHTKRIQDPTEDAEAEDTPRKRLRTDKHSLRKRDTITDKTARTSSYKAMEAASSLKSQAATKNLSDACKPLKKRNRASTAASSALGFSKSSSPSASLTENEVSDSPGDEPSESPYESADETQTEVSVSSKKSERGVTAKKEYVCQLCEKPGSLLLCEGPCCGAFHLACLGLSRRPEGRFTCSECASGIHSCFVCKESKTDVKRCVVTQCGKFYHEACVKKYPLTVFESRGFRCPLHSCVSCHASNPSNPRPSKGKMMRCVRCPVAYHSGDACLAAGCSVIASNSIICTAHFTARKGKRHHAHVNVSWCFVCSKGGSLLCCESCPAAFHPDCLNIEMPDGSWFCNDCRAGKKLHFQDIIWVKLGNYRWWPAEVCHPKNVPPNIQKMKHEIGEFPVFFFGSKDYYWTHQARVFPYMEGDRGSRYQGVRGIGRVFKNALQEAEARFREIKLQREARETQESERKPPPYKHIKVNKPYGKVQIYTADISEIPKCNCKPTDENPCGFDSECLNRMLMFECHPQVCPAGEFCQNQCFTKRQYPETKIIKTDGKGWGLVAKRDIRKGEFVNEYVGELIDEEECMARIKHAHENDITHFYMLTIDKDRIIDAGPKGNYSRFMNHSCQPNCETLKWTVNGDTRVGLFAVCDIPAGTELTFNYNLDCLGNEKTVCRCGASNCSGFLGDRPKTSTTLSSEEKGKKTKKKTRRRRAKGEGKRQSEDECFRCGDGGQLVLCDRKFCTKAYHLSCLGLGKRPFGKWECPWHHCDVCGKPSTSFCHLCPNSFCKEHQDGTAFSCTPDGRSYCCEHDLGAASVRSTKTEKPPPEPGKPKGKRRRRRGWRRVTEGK

[6] = biological target: Histone-lysine N-methyltransferase EZH2 (Homo sapiens, UniProt Q15910); experiment: Inhibition of EZH2 (unknown origin) using SAM as substrate preincubated for 10 mins followed by substrate addition measured after 4 hrs by HTRF method
Summary of the method: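 HTRF assay: inhibitor plus enzyme preincubated 10 min at room temperature, then peptide/SAM mix added and incubated at room temperature. Antibody and SA-XL665 detection mix added for 1 h in subdued light. Emission read at 665 and 620 nm; IC50 from two separate experiments.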

[7] = Volume of distribution in CD-1 mouse at 2 mg/kg, iv measured up to 24 hrs by LC-MS/MS; type: ADME, organism-based; settings: in vivo
Summary of the method: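 CD-1 mice dosed at 2 mg/kg i.p. or i.v., n = 3 per group. Blood sampled at 0, 0.083, 0.25, 0.5, 1, 2, 4, 6, 8 and 24 h and spun for plasma. Internal standard added, deproteinized with methanol/acetonitrile (1:1), supernatant diluted and analysed by LC/MS/MS.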

[8] = Half life in CD-1 mouse at 2 mg/kg, iv measured up to 24 hrs by LC-MS/MS; type: ADME, organism-based; settings: in vivo
Summary of the method: as §1

[9] = Inhibition of MET transcriptional activity in human KMS-11 cells assessed as reduction in H3K36 methylation at 10 uM measured after 72 hrs by chip q-PCR analysis
U2932 = experiment: Antiproliferative activity against human U2932 cells assessed as reduction in cell viability incubated for 6 days by CCK8 assay
KARPAS-422 = experiment: Antiproliferative activity against human KARPAS-422 cells assessed as reduction in cell viability incubated for 6 days by CCK8 assay
KMS-11 [10] = experiment: Antiproliferative activity against human KMS-11 cells assessed as reduction in cell viability incubated for 6 days by CCK8 assay; type: functional, cell-based; settings: dose 1-100 µM, time 6.0 day
Summary of the method: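 Cells seeded in triplicate at 6000–20000 per well and left 24 h, then exposed to increasing concentrations for a further 6 days. Viability read with CCK-8 and growth IC50 derived from the dose–response.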

[11] = biological target: Protein arginine N-methyltransferase 5 (Homo sapiens, UniProt O14744); experiment: Inhibition of PRMT5 (unknown origin) using SAM as substrate preincubated for 10 mins followed by substrate addition measured after 4 hrs by AlphaLISA method
MV4-11 [12] = experiment: Antiproliferative activity against human MV4-11 cells assessed as reduction in cell viability incubated for 6 days by CCK8 assay

Sequence of Histone-lysine N-methyltransferase EZH2 (Q15910 whole entry): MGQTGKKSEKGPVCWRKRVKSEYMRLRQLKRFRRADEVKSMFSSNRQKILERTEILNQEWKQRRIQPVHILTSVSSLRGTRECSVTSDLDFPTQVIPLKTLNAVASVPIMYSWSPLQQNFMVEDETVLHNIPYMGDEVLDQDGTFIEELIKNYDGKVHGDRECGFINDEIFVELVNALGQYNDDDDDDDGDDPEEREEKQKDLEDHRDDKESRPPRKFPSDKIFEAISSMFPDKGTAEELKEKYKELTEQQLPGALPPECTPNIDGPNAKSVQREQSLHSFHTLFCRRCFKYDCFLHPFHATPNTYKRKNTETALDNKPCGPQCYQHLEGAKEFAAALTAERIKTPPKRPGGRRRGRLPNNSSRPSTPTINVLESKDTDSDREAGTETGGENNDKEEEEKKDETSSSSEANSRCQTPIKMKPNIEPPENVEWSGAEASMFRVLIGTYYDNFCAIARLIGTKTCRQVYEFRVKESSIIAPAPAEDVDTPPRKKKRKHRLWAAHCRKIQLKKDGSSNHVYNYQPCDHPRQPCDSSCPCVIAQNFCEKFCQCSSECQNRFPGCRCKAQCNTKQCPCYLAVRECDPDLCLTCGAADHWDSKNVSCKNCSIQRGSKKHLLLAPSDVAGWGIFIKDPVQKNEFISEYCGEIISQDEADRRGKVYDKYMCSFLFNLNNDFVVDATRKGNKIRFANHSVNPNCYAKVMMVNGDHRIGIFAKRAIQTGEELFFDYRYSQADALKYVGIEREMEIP
Sequence of Protein arginine N-methyltransferase 5 (O14744 whole entry): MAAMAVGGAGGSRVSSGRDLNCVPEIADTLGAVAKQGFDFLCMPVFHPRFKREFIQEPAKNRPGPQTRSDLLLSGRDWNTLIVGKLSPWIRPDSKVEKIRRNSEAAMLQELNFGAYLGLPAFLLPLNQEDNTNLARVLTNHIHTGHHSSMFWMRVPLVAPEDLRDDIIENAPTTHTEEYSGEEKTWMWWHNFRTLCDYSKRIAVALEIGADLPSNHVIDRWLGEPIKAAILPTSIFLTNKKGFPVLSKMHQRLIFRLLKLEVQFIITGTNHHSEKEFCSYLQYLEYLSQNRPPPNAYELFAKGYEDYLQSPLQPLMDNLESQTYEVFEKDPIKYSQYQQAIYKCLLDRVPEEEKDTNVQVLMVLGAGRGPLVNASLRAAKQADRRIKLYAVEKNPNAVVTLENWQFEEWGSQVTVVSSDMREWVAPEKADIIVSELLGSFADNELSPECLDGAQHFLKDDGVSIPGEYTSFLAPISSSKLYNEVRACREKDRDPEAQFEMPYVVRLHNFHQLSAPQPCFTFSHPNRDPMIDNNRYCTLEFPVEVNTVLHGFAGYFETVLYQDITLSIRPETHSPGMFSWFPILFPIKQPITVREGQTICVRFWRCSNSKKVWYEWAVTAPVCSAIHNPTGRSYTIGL
Sequence of Histone-arginine methyltransferase CARM1 (Q86X55 whole entry): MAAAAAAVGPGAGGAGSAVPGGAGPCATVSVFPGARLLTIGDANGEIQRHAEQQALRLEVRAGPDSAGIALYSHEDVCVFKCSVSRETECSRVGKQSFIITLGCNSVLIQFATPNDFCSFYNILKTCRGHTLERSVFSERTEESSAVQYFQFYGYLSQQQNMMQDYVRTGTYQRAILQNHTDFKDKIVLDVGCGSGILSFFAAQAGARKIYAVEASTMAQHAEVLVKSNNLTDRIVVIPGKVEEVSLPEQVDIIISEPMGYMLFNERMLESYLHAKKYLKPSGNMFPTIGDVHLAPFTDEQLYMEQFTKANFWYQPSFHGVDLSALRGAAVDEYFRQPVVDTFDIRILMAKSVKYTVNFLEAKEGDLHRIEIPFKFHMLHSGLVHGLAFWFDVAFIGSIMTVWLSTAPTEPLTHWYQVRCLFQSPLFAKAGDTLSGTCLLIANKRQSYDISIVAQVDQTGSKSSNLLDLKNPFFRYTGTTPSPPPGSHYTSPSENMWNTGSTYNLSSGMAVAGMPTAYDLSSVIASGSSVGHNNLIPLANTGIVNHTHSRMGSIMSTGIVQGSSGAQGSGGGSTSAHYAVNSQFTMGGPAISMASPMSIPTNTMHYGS

- IC50 [2]: > 20000 nM
- AUC at 24 h [4]: 150 ng·h/mL
- IC50 [5]: 2700 nM
- IC50 [6]: > 20000 nM
- Vd [7]: 3.85 L/kg
- half-life [8]: 39.6 min
- inhibition [9]: Active
- IC50 [11]: > 20000 nM
SMILES: Cl.Nc1cccc2c(S(=O)(=O)NCc3ccccc3)cccc12
- viability at 10 µM (MV4-11 [1]): 94%
- IC50 (KMS-11 [3]): 1880 nM
- Activity (Jurkat): Active
- Activity (U2932): Active
- Activity (KARPAS-422): Active
- Activity (KMS-11 [10]): Dose-Dependent Effect
- Activity (MV4-11 [12]): Active
